Experimental data published in ChEMBL document CHEMBL1156517, “Targeting thyroid hormone receptor-beta agonists to the liver reduces cholesterol and triglycerides and improves the therapeutic index” (Proc Natl Acad Sci U S A, 2007).
Active and inactive are the calls of the source. The rule behind the calls is not given here.

Experiments:
Rattus norvegicus [1] = test: Effect on type 1 iodothyronine deiodinase mRNA expression in po dosed Sprague-Dawley rat heart; type: functional, organism-based; conditions: TDE = time-dependent effect
Summary of the method: (§1)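 Killed 3, 8 and 24 h post-dose under 2.5% isoflurane. Pituitary and thyroid snap-frozen; liver, heart, soleus, spleen and kidney freeze-clamped. mRNA by quantitative real-time PCR, expressed as fold-change vs vehicle.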

Rattus norvegicus [2] = test: Toxicity in Sprague-Dawley rat assessed as suppression of thyroid hormone axis measured by decrease in total 3,5,3',5'-tetraiodo-L-thyronine level at 1000 mg/kg/day, po for 7 days; type: organism-based; design: route oral; conditions: in vivo, 168 h
Rattus norvegicus [3] = test: Effect on SREBP-1c mRNA expression in po dosed Sprague-Dawley rat liver; type: functional, organism-based; conditions: TDE = time-dependent effect
Rattus norvegicus [4] = test: Effect on MHCbeta mRNA expression in po dosed Sprague-Dawley rat heart; type: functional, organism-based; conditions: TDE = time-dependent effect
Rattus norvegicus [5] = test: Effect on TSH-beta mRNA expression in po dosed Sprague-Dawley rat pituitary gland; type: functional, organism-based; conditions: TDE = time-dependent effect
Rattus norvegicus [6] = test: Toxicity in Sprague-Dawley rat assessed as suppression of thyroid hormone axis measured by decrease in TSH-beta mRNA level at 1000 mg/kg/day, po for 7 days relative to control; type: organism-based; design: route oral; conditions: in vivo, 168 h
Rattus norvegicus [7] = test: Toxicity in Sprague-Dawley rat assessed as suppression of thyroid hormone axis measured by decrease in total […]-L-thyronine level at 30 mg/kg/day, po for 7 days; type: organism-based; design: route oral; conditions: in vivo, 168 h
Mus musculus [8] = test: Effect on hepatic LDLR mRNA level in wild-type C57BL/6 mouse at 0.5 mg/kg/day once daily for 7 days; type: functional
Rattus norvegicus [9] = test: Toxicity in Sprague-Dawley rat assessed as suppression of thyroid hormone axis measured by decrease in serum TSH level at 30 mg/kg/day, po for 7 days relative to control; type: organism-based; design: route oral; conditions: in vivo, 168 h
Rattus norvegicus [10] = test: Toxicity in Sprague-Dawley rat assessed as suppression of thyroid hormone axis measured by decrease in TSH-beta mRNA level at 3 mg/kg/day, po for 7 days relative to control; type: organism-based; design: route oral; conditions: in vivo, 168 h
Rattus norvegicus [11] = test: Toxicity in Sprague-Dawley rat assessed as suppression of thyroid hormone axis measured by decrease in total 3,5,3',5'-tetraiodo-L-thyronine level at 3 mg/kg/day, po for 7 days; type: organism-based; design: route oral; conditions: in vivo, 168 h
Rattus norvegicus [12] = test: Toxic cardiac effect on Sprague-Dawley rat assessed as increase in first derivative of left ventricular pressure at >= 0.065 mg/kg/day, po for 7 days; type: toxicity, organism-based, Heart left ventricle; design: route oral; conditions: in vivo, 168 h
Summary of the method: (§2)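 Male SD rats (n = 6 per group) dosed daily by oral gavage for 7 days; vehicle group included. On day 7, rats anesthetized with isoflurane; catheter-tip transducer inserted into left ventricle via right carotid artery. LV pressure, LV dP/dt and heart rate (lead I ECG) recorded digitally. Systolic/diastolic aortic pressure taken by retracting catheter into proximal aorta.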

Rattus norvegicus [13] = species: Rattus norvegicus; test: Reduction in plasma cholesterol level in cholesterol fed Sprague-Dawley rat; type: functional
Rattus norvegicus [14] = test: Toxicity in Sprague-Dawley rat assessed as suppression of thyroid hormone axis measured by decrease in total […]-L-thyronine level at 1000 mg/kg/day, po for 7 days; type: organism-based; design: route oral; conditions: in vivo, 168 h
Rattus norvegicus [15] = test: Effect on fasting blood glucose level in Sprague-Dawley rat at 650 ug/kg/day, sc after 8 days by oral glucose tolerance test; type: functional
Rattus norvegicus [16] = test: Toxicity in Sprague-Dawley rat assessed as suppression of thyroid hormone axis measured by decrease in total 3,5,3',5'-tetraiodo-L-thyronine level at 300 mg/kg/day, po for 7 days; type: organism-based; design: route oral; conditions: in vivo, 168 h
Rattus norvegicus [17] = test: Toxicity in Sprague-Dawley rat assessed as suppression of thyroid hormone axis measured by decrease in total 3,5,3',5'-tetraiodo-L-thyronine level at 30 mg/kg/day, po for 7 days; type: organism-based; design: route oral; conditions: in vivo, 168 h
Rattus norvegicus [18] = test: Effect on UCP3 mRNA expression in po dosed Sprague-Dawley rat muscle; type: functional, organism-based; conditions: Muscle tissue, TDE = time-dependent effect
Mus musculus [19] = test: Decrease in cholesterol level in LDLR deficient C57BL/6 mouse at 0.5 mg/kg/day once daily for 7 days; type: functional, organism-based
Rattus norvegicus [20] = test: Effect on plasma insulin level in Sprague-Dawley rat at 650 ug/kg/day, sc after 8 days; type: functional
Rattus norvegicus [21] = test: Effect on malic enzyme mRNA expression in po dosed Sprague-Dawley rat liver; type: functional, organism-based; conditions: TDE = time-dependent effect; summary of the method: as §1
Rattus norvegicus [22] = test: Toxic cardiac effect on Sprague-Dawley rat assessed as increase in heart rate at >= 0.065 mg/kg/day, po for 7 days; type: toxicity, organism-based; design: route oral; conditions: in vivo, 168 h; summary of the method: as §2
Mus musculus [23] = test: Decrease in cholesterol level in LDLR deficient C57BL/6 mouse at 5 mg/kg/day once daily for 7 days; type: functional, organism-based
Rattus norvegicus [24] = test: Effect on LDLR mRNA expression in po dosed Sprague-Dawley rat liver; type: functional, organism-based; conditions: TDE = time-dependent effect
Rattus norvegicus [25] = test: Effect on plasma fatty acid level in Sprague-Dawley rat at 650 ug/kg/day, sc after 8 days; type: functional
Mus musculus [26] = test: Decrease in cholesterol level in wild-type C57BL/6 mouse at 5 mg/kg/day once daily for 7 days; type: functional, organism-based
Rattus norvegicus [27] = test: Toxic cardiac effect on Sprague-Dawley rat assessed as increase in systolic aortic pressure at >= 0.065 mg/kg/day, po for 7 days; type: toxicity, organism-based; design: route oral; conditions: in vivo, 168 h; summary of the method: as §2
Rattus norvegicus [28] = test: Toxicity in Sprague-Dawley rat assessed as suppression of thyroid hormone axis measured by decrease in TSH-beta mRNA level at 30 mg/kg/day, po for 7 days relative to control; type: organism-based; design: route oral; conditions: in vivo, 168 h
Rattus norvegicus [29] = test: Toxicity in Sprague-Dawley rat assessed as suppression of thyroid hormone axis measured by decrease in TSH-beta mRNA level at 300 mg/kg/day, po for 7 days relative to control; type: organism-based; design: route oral; conditions: in vivo, 168 h
Rattus norvegicus [30] = test: Toxicity in Sprague-Dawley rat assessed as suppression of thyroid hormone axis measured by decrease in serum TSH level at 3 mg/kg/day, po for 7 days relative to control; type: organism-based; design: route oral; conditions: in vivo, 168 h
Rattus norvegicus [31] = test: Effect on type 1 iodothyronine deiodinase mRNA expression in po dosed Sprague-Dawley rat kidney; type: functional, organism-based; conditions: TDE = time-dependent effect; summary of the method: as §1
Rattus norvegicus [32] = test: Effect on type 1 iodothyronine deiodinase mRNA expression in po dosed Sprague-Dawley rat pituitary gland; type: functional, organism-based; conditions: TDE = time-dependent effect; summary of the method: as §1
Rattus norvegicus [33] = test: Toxicity in Sprague-Dawley rat assessed as suppression of thyroid hormone axis measured by decrease in total […]-L-thyronine level at 300 mg/kg/day, po for 7 days; type: organism-based; design: route oral; conditions: in vivo, 168 h
Rattus norvegicus [34] = test: Toxicity in Sprague-Dawley rat assessed as suppression of thyroid hormone axis measured by decrease in serum TSH level at 1000 mg/kg/day, po for 7 days relative to control; type: organism-based; design: route oral; conditions: in vivo, 168 h
Rattus norvegicus [35] = test: Effect on food intake in Sprague-Dawley rat at 650 ug/kg/day, sc after 8 days; type: functional
Mus musculus [36] = test: Effect on hepatic LDLR mRNA level in LDLR deficient C57BL/6 mouse at 0.5 mg/kg/day once daily for 7 days; type: functional
Mus musculus [37] = test: Decrease in cholesterol level in wild-type C57BL/6 mouse at 0.5 mg/kg/day once daily for 7 days; type: functional, organism-based
Rattus norvegicus [38] = test: Effect on type 1 iodothyronine deiodinase mRNA expression in po dosed Sprague-Dawley rat liver; type: functional, organism-based; conditions: TDE = time-dependent effect; summary of the method: as §1
Rattus norvegicus [39] = test: Toxicity in Sprague-Dawley rat assessed as suppression of thyroid hormone axis measured by decrease in total […]-L-thyronine level at 3 mg/kg/day, po for 7 days; type: organism-based; design: route oral; conditions: in vivo, 168 h
Rattus norvegicus [40] = test: Effect on type 1 iodothyronine deiodinase mRNA expression in po dosed Sprague-Dawley rat spleen; type: functional, organism-based; conditions: TDE = time-dependent effect; summary of the method: as §1
Rattus norvegicus [41] = test: Effect on type 1 iodothyronine deiodinase mRNA expression in po dosed Sprague-Dawley rat thyroid gland; type: functional, organism-based; conditions: TDE = time-dependent effect; summary of the method: as §1
Rattus norvegicus [42] = test: Toxicity in Sprague-Dawley rat assessed as suppression of thyroid hormone axis measured by decrease in serum TSH level at 300 mg/kg/day, po for 7 days relative to control; type: organism-based; design: route oral; conditions: in vivo, 168 h
Rattus norvegicus [43] = test: Effect on body weight in Sprague-Dawley rat at 650 ug/kg/day, sc after 8 days; type: functional

- Activity (Rattus norvegicus [1]): tde
- Activity (Rattus norvegicus [21]): tde
- Activity (Rattus norvegicus [31]): tde
- Activity (Rattus norvegicus [32]): tde
- Activity (Rattus norvegicus [38]): tde
- Activity (Rattus norvegicus [40]): tde
- Activity (Rattus norvegicus [41]): tde
Compound: N[C@@H](Cc1cc(I)c(Oc2ccc(O)c(I)c2)c(I)c1)C(=O)O [LIOTHYRONINE]
- Activity (Rattus norvegicus [2]): 8.4 ng/mL
- Activity (Rattus norvegicus [3]): tde
- Activity (Rattus norvegicus [4]): tde
- Activity (Rattus norvegicus [5]): tde
- Activity (Rattus norvegicus [6]): 0.081
- Activity (Rattus norvegicus [7]): 0.42 ng/mL
- Activity (Mus musculus [8]): -42.4%
- Activity (Rattus norvegicus [9]): 0.0139
- Activity (Rattus norvegicus [10]): 0.93
- Activity (Rattus norvegicus [11]): 37.3 ng/mL
- Activity (Rattus norvegicus [12]): Active
- ED50 (Rattus norvegicus [13]): 0.012 mg/kg
- Activity (Rattus norvegicus [14]): 16.45 ng/mL
- Activity (Rattus norvegicus [15]): 25 mg/dL
- Activity (Rattus norvegicus [16]): 1.43 ng/mL
- Activity (Rattus norvegicus [17]): 4.2 ng/mL
- Activity (Rattus norvegicus [18]): tde
- Activity (Mus musculus [19]): inactive
- Activity (Rattus norvegicus [20]): 0.334 ng/mL
- Activity (Rattus norvegicus [22]): Active
- Activity (Mus musculus [23]): inactive
- Activity (Rattus norvegicus [24]): tde
- Activity (Rattus norvegicus [25]): 0.937 mM
- Activity (Mus musculus [26]): Active
- Activity (Rattus norvegicus [27]): Active
- Activity (Rattus norvegicus [28]): 0.14
- Activity (Rattus norvegicus [29]): 0.0978
- Activity (Rattus norvegicus [30]): 0.57
- Activity (Rattus norvegicus [33]): 4.06 ng/mL
- Activity (Rattus norvegicus [34]): 0.001365
- Activity (Rattus norvegicus [35]): 16.2%
- Activity (Mus musculus [36]): 9.5%
- Activity (Mus musculus [37]): Active
- Activity (Rattus norvegicus [39]): 0.49 ng/mL
- Activity (Rattus norvegicus [42]): 0.0031
- Activity (Rattus norvegicus [43]): 4.3 g
